Test results as given in ChEMBL document CHEMBL4007408, “Identification of Novel Triazole-Based Nicotinamide Phosphoribosyltransferase (NAMPT) Inhibitors Endowed with Antiproliferative and Antiinflammatory Activity” (J Med Chem, 2017).
Active and inactive are the calls of the source. The rule behind the calls is not given here.

Columns and labels:
[1] = tested on: Mus musculus; test: In vivo inhibition of NAMPT in DNBS-induced BALB/c mouse colitis model assessed as reduction in neutrophil infiltration by measuring myeloperoxidase levels at 20 mg/kg, ip bid administered for 3 days post DNBS challenge by ELISA; assay type: functional, organism-based
[2] = Drug metabolism in human liver microsomes assessed as mixed function oxidase mediated compound degradation after 60 mins in presence of NADPH-regenerating system by LC-UV analysis; assay type: ADME; details: 1 h
Outline: (§1)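 Substrate at 50 μM final, with rat or human liver microsomes at 1.0 mg/ml protein, in 50 mM Tris-HCl pH 7.4. Mix held 3.3 mM MgCl2, 1% acetonitrile and an NADPH-regenerating system (1.3 mM β-NADP, 3.3 mM glucose 6-phosphate, 0.4 U/ml G6PDH). Shaken 60 min at 37 °C, stopped with ice-cold acetonitrile. LC-UV gave % residual substrate versus a no-microsome control, mean of two replicates.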

[3] = tested on: Liver; test: Drug metabolism in Wistar Han rat liver microsomes assessed as pyridine N-oxidation after 60 mins in presence of NADPH-regenerating system by LC-UV analysis; assay type: ADME, microsome; details: 1 h
Outline: (§2)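 Metabolites were characterized by LC-ESI-MSn on supernatants of 60 min, 37 °C incubations. Each used 50 μM substrate with rat or human liver microsomes (1.0 mg/ml protein) in 50 mM Tris-HCl pH 7.4 with 3.3 mM MgCl2, 1% acetonitrile and an NADPH-regenerating system. Reactions were quenched with cold acetonitrile and centrifuged.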

[4] = Clearance in athymic Nu/Nu Harlan mouse at 10 mg/kg, iv administered as single dose up to 24 hrs by LC-ESI-MS analysis; assay type: ADME, organism-based; details: in vivo
[5] = Drug metabolism in Wistar Han rat liver microsomes assessed as mixed function oxidase mediated compound degradation after 60 mins in presence of NADPH-regenerating system by LC-UV analysis; assay type: ADME; details: 1 h; outline: as §1
[6] = tested on: Mus musculus; test: Toxicity in athymic nu/nu Harlan mouse xenografted with human A2780 cells assessed as body weight loss at 10 mg/kg, ip bid administered for 8 consecutive days measured through out study; assay type: organism-based; details: in vivo
[7] = Half life in athymic Nu/Nu Harlan mouse at 10 mg/kg, iv administered as single dose up to 24 hrs by LC-ESI-MS analysis; assay type: ADME, organism-based; details: in vivo
[8] = tested on: Mus musculus; test: Antiinflammatory activity of DSS-induced […] mouse colitis model assessed as reversion of changes in colon length at 20 mg/kg administered daily for 7 days post DSS challenge; assay type: functional, organism-based
[9] = tested on: Mus musculus; test: Antiinflammatory activity of DSS-induced […] mouse colitis model assessed as improved general condition at 20 mg/kg administered daily for 7 days post DSS challenge; assay type: functional, organism-based
[10] = tested on: SH-SY5Y; test: Cytotoxicity against human SH-SY5Y cells assessed as reduction in cell viability after 56 hrs by MTT assay; assay type: functional, cell-based; details: Homo sapiens, SH-SY5Y, 56 h; read-out: EC50
[11] = tested on: Liver; test: Drug metabolism in human liver microsomes assessed as pyridine N-oxidation after 60 mins in presence of NADPH-regenerating system by LC-UV analysis; assay type: ADME, microsome; details: 1 h; outline: as §2
[12] = tested on: Mus musculus; test: Antiinflammatory activity of DSS-induced […] mouse colitis model assessed as reduction in neutrophil infiltration by measuring myeloperoxidase levels at 20 mg/kg administered daily for 7 days post DSS challenge by ELISA; assay type: functional, organism-based
[13] = tested on: A2780; test: Cytotoxicity against human A2780 cells assessed as reduction in cell viability; assay type: functional, cell-based
[14] = tested on: Mus musculus; test: Antiinflammatory activity of DSS-induced […] mouse colitis model assessed as disease activity index at 20 mg/kg administered daily for 7 days post DSS challenge (reference value: 6); assay type: functional
[15] = tested on: Mus musculus; test: Antiinflammatory activity of DSS-induced […] mouse colitis model assessed as reduction in loss of body weight at 20 mg/kg administered daily for 7 days post DSS challenge; assay type: functional, organism-based
[16] = tested on: Liver; test: Stability in human liver microsomes after 60 mins by LC-ESI-MS analysis; assay type: ADME, microsome; details: 1 h
[17] = Volume of distribution in athymic Nu/Nu Harlan mouse at 10 mg/kg, iv administered as single dose up to 24 hrs by LC-ESI-MS analysis; assay type: ADME, organism-based; details: in vivo
[18] = tested on: Mus musculus; test: Downregulation of NAMPT expression in DNBS-induced BALB/c mouse colitis model at 20 mg/kg, ip bid administered for 3 days post DNBS challenge by Western blot analysis; assay type: functional, organism-based
[19] = tested on: Mus musculus; test: In vivo inhibition of NAMPT in DNBS-induced BALB/c mouse colitis model assessed as reduction in mucosal congestion at 20 mg/kg, ip bid administered for 3 days post DNBS challenge; assay type: functional, organism-based
[20] = Drug metabolism in human liver microsomes assessed as mixed function oxidase mediated compound cleavage by measuring compound remaining after 60 mins in presence of NADPH-regenerating system by LC-UV analysis; assay type: ADME; details: read-out: Stability; outline: as §1
[21] = AUC in athymic Nu/Nu Harlan mouse at 10 mg/kg, iv administered as single dose up to 24 hrs by LC-ESI-MS analysis; assay type: ADME, organism-based; design: time < 24 hr, dose 10 mg/kg, route intravenous; details: in vivo
[22] = tested on: Mus musculus; test: In vivo inhibition of NAMPT in DNBS-induced BALB/c mouse colitis model assessed as reduction in erosion at 20 mg/kg, ip bid administered for 3 days post DNBS challenge; assay type: functional, organism-based
[23] = tested on: Fibrosarcoma cell; test: Antitumor activity against mouse fibrosarcoma cells allografted in athymic nu/nu Harlan mouse
[24] = tested on: Mammary cancer cell; test: Antitumor activity against mouse mammary cancer cells allografted in athymic nu/nu Harlan mouse
[25] = tested on: Mus musculus; test: In vivo inhibition of NAMPT in DNBS-induced BALB/c mouse colitis model assessed as reduction in loss of body weight at 20 mg/kg, ip bid administered for 3 days post DNBS challenge; assay type: functional, organism-based
[26] = Apparent aqueous solubility of the compound; assay type: physicochemical; details: buffer
Outline: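 Kinetic solubility was measured by filtration. Compound from a 10 mM DMSO stock was diluted in PBS pH 7.4 to nominal 500 and 200 μM, shaken 90 min at room temperature and filtered. Filtrate was diluted 4:1 with acetonitrile and absorbance read at 260/280 nm. Concentration came from a calibration curve (3.13–500 μM in 80:20 PBS/acetonitrile, 5% DMSO; r2 >0.85) × 1.25. Run in duplicate.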

[27] = biological target: Nicotinamide phosphoribosyltransferase (Homo sapiens, UniProt P43490); test: Inhibition of NAMPT in human Jurkat T cells assessed as reduction in NAD levels; assay type: cell-based
Sequence of Nicotinamide phosphoribosyltransferase (Homo sapiens, UniProt P43490) (P43490 whole entry): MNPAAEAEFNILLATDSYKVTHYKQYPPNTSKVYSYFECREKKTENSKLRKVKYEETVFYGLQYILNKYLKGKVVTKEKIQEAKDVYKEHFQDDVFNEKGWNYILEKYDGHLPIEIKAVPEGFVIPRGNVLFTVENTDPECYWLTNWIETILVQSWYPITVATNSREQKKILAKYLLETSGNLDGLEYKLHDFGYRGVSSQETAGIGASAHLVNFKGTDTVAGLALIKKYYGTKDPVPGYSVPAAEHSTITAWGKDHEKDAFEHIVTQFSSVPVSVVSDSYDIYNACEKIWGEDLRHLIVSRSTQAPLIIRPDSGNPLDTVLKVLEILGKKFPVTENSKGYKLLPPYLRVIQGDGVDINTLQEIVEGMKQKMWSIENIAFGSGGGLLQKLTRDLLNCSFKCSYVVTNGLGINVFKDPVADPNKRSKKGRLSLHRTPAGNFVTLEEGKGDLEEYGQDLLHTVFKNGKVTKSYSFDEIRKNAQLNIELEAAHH

[28] = tested on: Liver; test: Stability in Wistar Han rat liver microsomes after 60 mins by LC-ESI-MS analysis; assay type: ADME, microsome; details: 1 h
[29] = tested on: A2780; test: Antitumor activity against human A2780 cells xenografted in athymic nu/nu Harlan mouse assessed as reduction in tumor growth at 10 mg/kg, ip bid administered for 8 consecutive days; assay type: functional, organism-based
[30] = tested on: Mus musculus; test: In vivo inhibition of NAMPT in DNBS-induced BALB/c mouse colitis model assessed as reduction in hemorrhagic ulcerations at 20 mg/kg, ip bid administered for 3 days post DNBS challenge; assay type: functional, organism-based
[31] = biological target: Nicotinamide phosphoribosyltransferase (Mus musculus, UniProt Q99KQ4); test: Inhibition of recombinant mouse NAMPT expressed in bacterial expression system using nicotinamide as substrate after 1 hr by fluorescence based NMNAT-3 enzyme coupled assay; details: read-out: IC50
Sequence of Nicotinamide phosphoribosyltransferase (Mus musculus, UniProt Q99KQ4) (Q99KQ4 whole entry): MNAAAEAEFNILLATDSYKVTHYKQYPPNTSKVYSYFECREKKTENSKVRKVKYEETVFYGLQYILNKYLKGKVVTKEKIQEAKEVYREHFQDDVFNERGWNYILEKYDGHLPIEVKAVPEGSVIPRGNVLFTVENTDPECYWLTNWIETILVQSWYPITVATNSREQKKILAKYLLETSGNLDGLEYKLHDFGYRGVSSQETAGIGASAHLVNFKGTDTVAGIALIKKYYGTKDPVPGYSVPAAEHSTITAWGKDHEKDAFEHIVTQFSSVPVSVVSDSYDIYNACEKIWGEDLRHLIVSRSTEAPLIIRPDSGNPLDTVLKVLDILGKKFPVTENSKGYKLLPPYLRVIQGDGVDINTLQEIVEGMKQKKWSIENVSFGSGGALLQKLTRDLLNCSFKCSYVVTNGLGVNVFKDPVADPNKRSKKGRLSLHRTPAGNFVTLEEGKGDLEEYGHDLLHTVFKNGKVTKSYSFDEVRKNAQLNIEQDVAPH

[32] = Drug metabolism in Wistar Han rat liver microsomes assessed as mixed function oxidase mediated compound cleavage by measuring compound remaining after 60 mins in presence of NADPH-regenerating system by LC-UV analysis; assay type: ADME; details: read-out: Stability; outline: as §1
[33] = tested on: Mus musculus; test: Drug metabolism in athymic Nu/Nu Harlan mouse blood assessed as N-oxide metabolite formation at 10 mg/kg, iv administered as single dose up to 24 hrs by LC-ESI-MS analysis; assay type: ADME, organism-based; details: in vivo

With c1ccc(-c2ccccc2OCCCCCCn2cc(-c3cccnc3)nn2)cc1 the inhibition [1] was “Active”, the Drug metabolism [2] was “Metabolite_Detected” and the Drug metabolism [3] was “Metabolite_Detected”. The clearance [4] was 194 mL/min/kg, the Drug metabolism [5] was “Metabolite_Detected” and the Activity [6] was “Non-Toxic”. For the same molecule, the half-life [7] was 1.89 h, the Activity [8] was “Active” and the Activity [9] was “Active”. The EC50 [10] was 5.2 nM, the Drug metabolism [11] was “Metabolite_Detected” and the Activity [12] was “Active”. For the same molecule, the IC50 [13] was 3 nM, the Activity_index [14] was 2.5 and the Activity [15] was “Active”. The Stability [16] was “Stable”, the Vd [17] was 31.8 L/kg and the inhibition [18] was “Active”. The inhibition [19] was “Active”, the remaining at 1 h [20] was 49% and the AUC at 24 h [21] was 859 ng·h/mL. For the same molecule, the inhibition [22] was “Active”, the Activity [23] was “Active” and the Activity [24] was “Active”. The inhibition [25] was “Active”, the solubility [26] was “Insoluble” and the IC50 [27] was 6.7 nM. For the same molecule, the Stability [28] was “Stable”, the inhibition [29] was “Active” and the inhibition [30] was “Active”. The IC50 [31] was 3.8 nM, the remaining at 1 h [32] was 31% and the Drug metabolism [33] was “Metabolite_Notdetected”.
